In ChEMBL document CHEMBL6083209, “Pyridazinone-based derivatives as anticancer agents endowed with anti-microbial activity: molecular design, synthesis, and biological investigation” (RSC Med Chem, 2024):
≈ marks a conversion by molar mass, not a printed value. Calls of active or inactive are those of the source. The calls are words filed in the database; no cut-off is given here.

Columns and labels:
[1] = test system: SF-295; assay: Antiproliferative activity against human SF-295 cells assessed as growth inhibition at 10 uM incubated for 48 hrs by SRB method; format: functional; details: read-out: GI
How it was run: (§1)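 NCI-60 one-dose screen at 10 μM. Cells were grown in RPMI 1640 with 5% FBS and 2 mM L-glutamine and plated at 5000–40 000 cells/well for 24 h. Drug exposure was 48 h at 37 °C, 5% CO2. Cells were fixed with TCA, stained with 0.4% SRB and read at 515 nm. Growth is expressed as percent of untreated control and time-zero plates.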

[2] = test system: OVCAR-8; assay: Antiproliferative activity against human OVCAR-8 cells assessed as growth inhibition incubated for 48 hrs by SRB method; format: functional
How it was run: (§2)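 NCI-60 five-dose screen at 0.01, 0.1, 1, 10 and 100 μM, triplicate wells per dose. Cells were in RPMI 1640 with 5% FBS and 2 mM L-glutamine, pre-grown 24 h and then treated for 48 h at 37 °C. Read-out was TCA fixation and SRB absorbance at 515 nm.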

[3] = test system: UACC-257; assay: Antiproliferative activity against human UACC-257 cells assessed as growth inhibition incubated for 48 hrs by SRB method; format: functional; how it was run: as §2
[4] = test system: Escherichia coli; assay: Antimicrobial activity against Escherichia coli ATCC 25922 by broth microdilution method
[5] = test system: HOP-92; assay: Antiproliferative activity against human HOP-92 cells assessed as growth inhibition incubated for 48 hrs by SRB method; format: functional; how it was run: as §2
[6] = test system: Candida albicans; assay: Antimicrobial activity against Candida albicans ATCC 10231 by broth microdilution method
[7] = test system: RXF 393; assay: Antiproliferative activity against human RXF 393 cells assessed as growth inhibition incubated for 48 hrs by SRB method; format: functional; how it was run: as §2
[8] = test system: U-251; assay: Antiproliferative activity against human U-251 cells assessed as growth inhibition incubated for 48 hrs by SRB method; format: functional; how it was run: as §2
[9] = Upregulation of Bax gene expression in human A549 cells assessed as fold increase by qRT-PCR analysis; format: functional
How it was run: (§3)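 A549/ATCC cells treated, total RNA DNase-treated and checked by 260/280 ratio (1.8–2.1). Reverse transcription with oligo-dT and MuLV RT: 25 °C 10 min, 42 °C 1 h, 99 °C 5 min. qPCR of 40 cycles (95 °C 15 s, 55 °C 30 s, 72 °C 30 s) followed by melt curve. Relative expression by the 2−ΔΔCT method, mean ± SEM.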

[10] = test system: A549; assay: Downregulation of Bcl-2 gene expression in human A549 cells by qRT-PCR analysis; format: functional, cell-based; how it was run: as §3
[11] = test system: SF-268; assay: Antiproliferative activity against human SF-268 cells assessed as growth inhibition incubated for 48 hrs by SRB method; format: functional; how it was run: as §2
[12] = test system: U-251; assay: Antiproliferative activity against human U-251 cells assessed as growth inhibition at 10 uM incubated for 48 hrs by SRB method; format: functional; details: read-out: GI; how it was run: as §1
[13] = test system: MDA-MB-231; assay: Antiproliferative activity against human MDA-MB-231 cells assessed as growth inhibition incubated for 48 hrs by SRB method; details: MDA-MB-231, 48 h
[14] = Upregulation of p53 gene expression in human A549 cells assessed as fold increase by qRT-PCR analysis; format: functional; how it was run: as §3
[15] = test system: A549; assay: Induction of cell cycle arrest in human A549 cells assessed as increase in cells at G0-G1 phase at GI50 concentration by flow cytometry analysis (reference value: 85.84%); format: functional
[16] = test system: SF-295; assay: Antiproliferative activity against human SF-295 cells assessed as growth inhibition incubated for 48 hrs by SRB method; format: functional; how it was run: as §2
[17] = test system: SNB-19; assay: Antiproliferative activity against human SNB-19 cells assessed as growth inhibition at 10 uM incubated for 48 hrs by SRB method; format: functional; details: read-out: GI; how it was run: as §1
[18] = test system: UACC-62; assay: Antiproliferative activity against human UACC-62 cells assessed as growth inhibition at 10 uM incubated for 48 hrs by SRB method; format: functional; details: read-out: GI
How it was run: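 NCI-60 one-dose screen at 10 μM. Cells grown in RPMI 1640 with 5% FBS and 2 mM L-glutamine, plated at 5000–40 000 cells/well and preincubated 24 h at 37 °C, 5% CO2. Drug exposure 48 h. Fixed with TCA and stained with 0.4% SRB, absorbance read at 515 nm. Percent growth calculated against untreated control and time-zero plates.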

[19] = test system: A549; assay: Induction of cell cycle arrest in human A549 cells assessed as increase in cells at G0-G1 phase at GI50 concentration by flow cytometry analysis (reference value: 85.46%); format: functional
[20] = test system: Hs-578T; assay: Antiproliferative activity against human Hs-578T cells assessed as growth inhibition incubated for 48 hrs by SRB method
[21] = test system: SNB-75; assay: Antiproliferative activity against human SNB-75 cells assessed as growth inhibition incubated for 48 hrs by SRB method; format: functional; how it was run: as §2
[22] = test system: UACC-62; assay: Antiproliferative activity against human UACC-62 cells assessed as growth inhibition incubated for 48 hrs by SRB method; format: functional
How it was run: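 NCI-60 five-dose screen at 0.01, 0.1, 1, 10 and 100 μM, triplicate wells per dose. Cells grown in RPMI 1640/5% FBS, preincubated 24 h, then exposed 48 h at 37 °C. TCA fixation, SRB stain, A515.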

[23] = test system: NCI-H522; assay: Antiproliferative activity against human NCI-H522 cells assessed as growth inhibition incubated for 48 hrs by SRB method; format: functional; how it was run: as §2
[24] = test system: Staphylococcus aureus; assay: Antimicrobial activity against Staphylococcus aureus ATCC 29213 by broth microdilution method
[25] = test system: A549; assay: Induction of cell cycle arrest in human A549 cells assessed as decrease in cells at G2/M phase at GI50 concentration by flow cytometry analysis (reference value: 13.15 to 13.37%); format: functional; parameters: scale not given: the % may be the effect or the level left
[26] = test system: SK-MEL-2; assay: Antiproliferative activity against human SK-MEL-2 cells assessed as growth inhibition at 10 uM incubated for 48 hrs by SRB method; format: functional; details: read-out: GI; how it was run: as §1
[27] = test system: A549; assay: Induction of cell cycle arrest in human A549 cells assessed as decrease in cells at S phase at GI50 concentration by flow cytometry analysis (reference value: 0.31 to 0.51%); format: functional; parameters: scale not given: the % may be the effect or the level left
[28] = test system: HOP-62; assay: Antiproliferative activity against human HOP-62 cells assessed as growth inhibition at 10 uM incubated for 48 hrs by SRB method; format: functional; details: read-out: GI; how it was run: as §1
[29] = test system: A549; assay: Induction of cell cycle arrest in human A549 cells assessed as increase in cells at G0-G1 phase at GI50 concentration by flow cytometry analysis (reference value: 85.41%); format: functional
[30] = test system: NCI-H522; assay: Antiproliferative activity against human NCI-H522 cells assessed as growth inhibition at 10 uM incubated for 48 hrs by SRB method; format: functional; details: NCI-H522, read-out: GI; how it was run: as §1
[31] = test system: CCRF-CEM; assay: Antiproliferative activity against human CCRF-CEM cells assessed as growth inhibition at 10 uM incubated for 48 hrs by SRB method; format: functional; details: read-out: GI; how it was run: as §1
[32] = test system: KM12; assay: Antiproliferative activity against human KM12 cells assessed as growth inhibition at 10 uM incubated for 48 hrs by SRB method; format: functional; details: read-out: GI; how it was run: as §1
[33] = test system: MCF7; assay: Antiproliferative activity against human MCF7 cells assessed as growth inhibition at 10 uM incubated for 48 hrs by SRB method; format: functional; details: read-out: GI; how it was run: as §1
[34] = test system: PC-3; assay: Antiproliferative activity against human PC-3 cells assessed as growth inhibition at 10 uM incubated for 48 hrs by SRB method; format: functional; details: PC-3, read-out: GI; how it was run: as §1
[35] = test system: OVCAR-3; assay: Antiproliferative activity against human OVCAR-3 cells assessed as growth inhibition at 10 uM incubated for 48 hrs by SRB method; format: functional; details: read-out: GI; how it was run: as §1
[36] = test system: RPMI-8226; assay: Antiproliferative activity against human RPMI-8226 cells assessed as growth inhibition at 10 uM incubated for 48 hrs by SRB method; format: functional; details: RPMI-8226, read-out: GI; how it was run: as §1
[37] = test system: K562; assay: Antiproliferative activity against human K562 cells assessed as growth inhibition at 10 uM incubated for 48 hrs by SRB method; format: functional; details: K562, read-out: GI; how it was run: as §1
[38] = test system: T47D; assay: Antiproliferative activity against human T47D cells assessed as growth inhibition at 10 uM incubated for 48 hrs by SRB method; format: functional; details: read-out: GI; how it was run: as §1

With O=C(NC(=S)Nc1ccc(-c2ccc(=O)[nH]n2)cc1)c1cccc(Cl)c1 the inhibition of growth at 10 µM [1] was 93%, the GI50 [2] was 6.24 µM and the GI50 [3] was 5.59 µM. The MIC [4] was over 1020 µg/mL, the GI50 [5] was 3.18 µM and the MIC [6] was 512 µg/mL (≈ 1330 µM). For the same compound, the GI50 [7] was 6.6 µM, the GI50 [8] was 6.94 µM and the “fold change (FC)” value [9] was 3. For the same compound, the Activity [10] was “Active”, the GI50 [11] was 6.91 µM and the inhibition of growth at 10 µM [12] was 96.1%. The GI50 [13] was 6.83 µM, the “fold change (FC)” value [14] was 3 and the Activity [15] was 89.87%. The GI50 [16] was 7.23 µM, the inhibition of growth at 10 µM [17] was 91.2% and the inhibition of growth at 10 µM [18] was 91%. It also gave an Activity [19] of 89.51%, a GI50 [20] of 5.8 µM and a GI50 [21] of 3.92 µM. For the same compound, the GI50 [22] was 4.07 µM, the GI50 [23] was 4.55 µM and the MIC [24] was 512 µg/mL (≈ 1330 µM). For the same compound, the Activity [25] was 8.95%, the inhibition of growth at 10 µM [26] was 98% and the Activity [27] was 0.19%. For the same compound, the inhibition of growth at 10 µM [28] was 94.6% and the Activity [29] was 90.86%.

O=C(Nc1ccc(-c2ccc(=O)[nH]n2)cc1)Nc1cccc(Cl)c1 showed an inhibition of growth at 10 µM [1] of 72.7%, an inhibition of growth at 10 µM [30] of 73.5% and an MIC [4] of over 1020 µg/mL. It also gave an MIC [6] of over 1020 µg/mL, an inhibition of growth at 10 µM [31] of 72.9% and an inhibition of growth at 10 µM [32] of 66.4%. For the same compound, the inhibition of growth at 10 µM [33] was 64%, the inhibition of growth at 10 µM [34] was 68% and the inhibition of growth at 10 µM [35] was 62.2%. It also gave an inhibition of growth at 10 µM [36] of 73.5%, an inhibition of growth at 10 µM [37] of 68.4% and an MIC [24] of 256 µg/mL (≈ 751 µM). For the same compound, the inhibition of growth at 10 µM [38] was 74.7%.
